Results collected from several papers.
Target: Receptor tyrosine-protein kinase erbB-2 (ERBB2, Homo sapiens, UniProt P04626)

CS(=O)(=O)N1CCCC(NC(=O)[C@H](CCC2CCCCC2)NC(=O)c2ccc(CNc3ncnc4c3nnn4-c3ccccc3)cc2)C1 (stereo partly shown)
remaining binding (cell-free assay; competition with immobilised ligand; 0.1 µM): 100%

COc1cc(Nc2c(C#N)cnc3cc(OCCCN4CCN(C)CC4)c(OC)cc23)c(Cl)cc1Cl
remaining signal (cell-free assay; 0.5 µM): 32.9%

CC(C)(O)[C@H]1CC[C@H](Nc2ccc3ncc(-c4cccc(C(F)(F)F)c4)n3n2)CC1
remaining activity (enzyme activity; inhibitor; 1 µM): 92%

COc1ccc2c(c1)O[C@@H](c1ccc(OC)c(OC)c1)C[C@H]2NC(=O)C1(c2ccc3c(c2)OC(F)(F)O3)CC1
remaining binding (cell-free assay; competition with immobilised ligand; 1 µM): 75%

CC(C)(C)c1nc2c(s1)c1nc(N)ncc1c1ccc(NS(=O)(=O)c3c(F)cccc3F)c(F)c12
remaining activity (enzyme activity; inhibitor; radiometric; 1 µM): 109%

Nc1nc(Nc2ccc(S(N)(=O)=O)cc2)nn1C(=O)c1c(F)cccc1F
remaining signal (cell-free assay; 0.5 µM): 91.1%

Cn1nc(C(F)(F)F)cc1-c1cnc(N2CCc3cc(S(=O)(=O)Nc4c(F)cc(Cl)cc4F)cc(N4CCCC4=O)c32)nc1
remaining binding (cell-free assay; competition with immobilised ligand; 1 µM): 79%

Cc1cnc(NC2CCOCC2)nc1-n1cnc(C(=O)NC(CN)c2cc(F)cc(Cl)c2)c1 (stereo not shown)
remaining activity (enzyme activity; inhibitor; radiometric; 1 µM): 100%

C=CC(=O)Nc1cc(Nc2nccc(Nc3cc(Cl)c(F)cc3C(C)(C)O)n2)c(OC)cc1N1CC[C@@H](N(C)C)C1
inhibition (enzyme activity; inhibitor; 1 µM): 73%

COc1cc2nccc(Oc3ccc(NC(=O)c4c5n(n(-c6ccc(F)cc6)c4=O)CCCC5)cc3)c2cc1OC
inhibition (enzyme activity; inhibitor; 0.1 µM): -1%

N#CCCc1ccc2c(c1)-c1[nH]c3ccc([N+](=O)[O-])cc3c1CC(=O)N2
remaining signal (cell-free assay; 0.5 µM): 98.6%

CN(C)C(=O)Cn1cc(-c2nc([C@@](C)(c3ccc(-c4cnc(N)nc4)cc3)C3CC3)no2)cn1
remaining binding (cell-free assay; competition with immobilised ligand; 1 µM): 100%

COc1cc2c(N3CCN(C(=O)Nc4ccc(OC(C)C)cc4)CC3)ncnc2cc1OCCCN1CCCCC1
remaining signal (cell-free assay; 0.5 µM): 104%

O=C(NS(=O)(=O)c1ccc(NCC2CCOCC2)c([N+](=O)[O-])c1)c1ccc(N2CCN(Cc3ccc(C(F)(F)F)cc3-c3ccc(Cl)cc3)CC2)cc1Oc1cnc2[nH]ccc2c1
remaining binding (cell-free assay; competition with immobilised ligand; 1 µM): 100%

Cc1sc(C(=O)NC2COC2)cc1-n1cc(NC(=O)Nc2c(F)cccc2Cl)cn1
remaining activity (enzyme activity; inhibitor; 10 µM): 64.1%

C[C@H](c1ccnc(Nc2nc3ccc(-c4cc(N(C)C)ncn4)cc3[nH]2)c1)N1CCN(C(=O)CC(F)(F)F)CC1
remaining binding (cell-free assay; competition with immobilised ligand; 0.1 µM): 100%

O=C1NC(=O)c2cc(Nc3ccc(F)cc3)c(Nc3ccc(F)cc3)cc21
remaining signal (cell-free assay; 0.5 µM): 107%

CC/C(=N\NC(=O)NCc1cccc(O)c1)c1ccc(O)c(C)c1O
inhibition (enzyme activity; inhibitor; 0.1 µM): 0.8%

Cc1noc([C@H]2C[C@@H](c3ccc(C(F)(F)F)cc3)CN(C(=O)N3CCS(=O)(=O)C3)C2)n1
remaining binding (cell-free assay; competition with immobilised ligand; 1 µM): 100%

Cc1cc(NC(=O)c2cccc3cc(-c4cccc5[nH]nc(N)c45)ccc23)ccc1F
activity vs control (enzyme activity; inhibitor; 0.1 µM): 108%

COc1cc2ncnc(Nc3ccc(Oc4ccccc4)cc3C)c2cc1OC
inhibition (enzyme activity; inhibitor; 1 µM): 55%

CS(=O)(=O)Nc1cccc(-c2csc(NC(=O)CSc3nc4nccnc4c(=O)n3CCc3ccccc3)n2)c1
inhibition (enzyme activity; inhibitor; 10 µM): -12%

O=C1Nc2ccc(Cl)cc2C1=Cc1cc(Cl)c(O)c(Cl)c1
remaining signal (cell-free assay; 0.5 µM): 107%

COc1cc(Cl)c(C(=O)N[C@@H](CN[C@H]2CC[C@@H](N)CC2)Cc2ccc(C#N)cc2)cc1-c1ccc(CN[C@H](C)c2ccc(C)cc2)o1
remaining activity (enzyme activity; inhibitor; 1 µM): 91%

c1ccc(CNc2nc(N3CCOc4ccccc43)nc3c2CCCC3)cc1
inhibition (target engagement in cells; inhibitor; chemoproteomics; 20 mM): 0.8%
